Assay results: ChEMBL document CHEMBL4613235, “A scaffold replacement approach towards new sirtuin 2 inhibitors” (Bioorg Med Chem, 2020)

Key:
[1] = molecular target: T1, NAD-dependent protein deacetylase sirtuin-1 (Homo sapiens) (UniProt Q96EB6); experiment: (§1) Inhibition of recombinant GST-tagged human SIRT1 at 200 uM using FLUOR DE LYS SIRT1 as substrate preincubated with substrate for 5 mins followed by enzyme addition and measured after 1 hr in presence of NAD+ by fluorescence based assay relative to control
T1 sequence (whole entry): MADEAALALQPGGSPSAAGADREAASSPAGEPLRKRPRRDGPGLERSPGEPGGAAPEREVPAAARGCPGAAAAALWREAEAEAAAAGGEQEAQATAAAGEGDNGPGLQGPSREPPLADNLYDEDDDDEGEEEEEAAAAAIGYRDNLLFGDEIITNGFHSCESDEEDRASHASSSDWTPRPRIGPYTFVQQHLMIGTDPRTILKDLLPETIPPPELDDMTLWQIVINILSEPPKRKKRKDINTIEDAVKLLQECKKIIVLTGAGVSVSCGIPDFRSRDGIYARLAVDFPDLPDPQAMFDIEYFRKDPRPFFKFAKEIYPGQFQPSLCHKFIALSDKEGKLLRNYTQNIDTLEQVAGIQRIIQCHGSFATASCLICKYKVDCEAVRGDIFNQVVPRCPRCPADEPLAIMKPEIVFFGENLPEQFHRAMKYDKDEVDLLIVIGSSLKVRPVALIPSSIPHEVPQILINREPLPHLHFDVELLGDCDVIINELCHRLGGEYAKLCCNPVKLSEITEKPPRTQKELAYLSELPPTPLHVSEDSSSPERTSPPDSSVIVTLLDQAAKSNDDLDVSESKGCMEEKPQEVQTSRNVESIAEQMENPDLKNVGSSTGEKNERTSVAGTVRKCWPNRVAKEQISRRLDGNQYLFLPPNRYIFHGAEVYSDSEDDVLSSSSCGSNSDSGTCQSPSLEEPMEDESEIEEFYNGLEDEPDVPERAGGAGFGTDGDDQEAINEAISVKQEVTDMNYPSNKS
Outline: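 Fluor de Lys assay using GST-SIRT1 produced in-house and acetylated peptide substrate KI177 at 0.7 Km, with NAD+ at 0.9 Km in SIRT assay buffer. Buffer, substrate, NAD+ and compound in DMSO were preincubated 5 min at room temp, then enzyme was added and run 1 h at 37 °C. Developer plus nicotinamide was added for 45 min at 37 °C. Read at ex 370/em 460 nm. SD, n = 3.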

[2] = molecular target: T2, NAD-dependent protein deacetylase sirtuin-3, mitochondrial (Homo sapiens) (UniProt Q9NTG7); experiment: as §1, with “N-terminal His-tagged” for “GST-tagged”, “sirtuin 3 (102 to 399 residues) expressed in Escherichia coli” for “SIRT1”, “fluor de lys SIRT2” for “FLUOR DE LYS SIRT1”
T2 sequence (whole entry): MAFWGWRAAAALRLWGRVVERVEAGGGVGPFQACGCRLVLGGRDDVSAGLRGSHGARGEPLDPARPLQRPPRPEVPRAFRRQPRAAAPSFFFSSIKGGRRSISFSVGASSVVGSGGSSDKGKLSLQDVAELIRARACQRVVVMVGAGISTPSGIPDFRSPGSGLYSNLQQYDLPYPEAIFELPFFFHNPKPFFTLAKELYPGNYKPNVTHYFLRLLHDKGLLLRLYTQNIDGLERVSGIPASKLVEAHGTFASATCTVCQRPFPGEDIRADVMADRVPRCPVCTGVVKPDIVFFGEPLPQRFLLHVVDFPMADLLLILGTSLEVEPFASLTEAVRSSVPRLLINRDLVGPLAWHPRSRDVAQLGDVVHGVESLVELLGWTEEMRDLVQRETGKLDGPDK
Outline: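 Purchased recombinant His-SIRT3 was used with Fluor de Lys acetylated peptide substrate KI179 at 0.7 Km and NAD+ at 0.9 Km in SIRT assay buffer. Compound in DMSO was preincubated 5 min at room temp with buffer, substrate and NAD+; enzyme addition began the 1 h, 37 °C reaction. Developer with nicotinamide followed for 45 min at 37 °C; ex 370/em 460 nm read-out. SD, n = 3.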

[3] = molecular target: T3, NAD-dependent protein deacetylase sirtuin-2 (Homo sapiens) (UniProt Q8IXJ6); experiment: Inhibition of recombinant GST-tagged human SIRT2 expressed in Escherichia coli at 200 uM using FLUOR DE LYS SIRT2 as substrate preincubated with substrate for 5 mins followed by enzyme addition and measured after 1 hr in presence of NAD+ by fluorescence based assay relative to control
T3 sequence (whole entry): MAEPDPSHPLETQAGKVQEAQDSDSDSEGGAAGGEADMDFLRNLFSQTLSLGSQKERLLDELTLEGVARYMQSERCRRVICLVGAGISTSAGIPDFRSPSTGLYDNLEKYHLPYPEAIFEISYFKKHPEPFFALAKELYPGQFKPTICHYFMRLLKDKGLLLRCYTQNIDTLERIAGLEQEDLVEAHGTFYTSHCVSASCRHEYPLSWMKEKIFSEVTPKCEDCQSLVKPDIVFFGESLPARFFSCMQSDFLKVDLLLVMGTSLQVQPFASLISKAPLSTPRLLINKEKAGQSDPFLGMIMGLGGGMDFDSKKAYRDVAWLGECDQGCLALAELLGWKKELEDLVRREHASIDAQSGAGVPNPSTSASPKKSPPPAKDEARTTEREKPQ
Outline: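 Fluor de Lys assay using GST-SIRT2 produced in-house and acetylated peptide substrate KI179 at 0.7 Km, with NAD+ at 0.9 Km in SIRT assay buffer. Buffer, substrate, NAD+ and compound in DMSO were preincubated 5 min at room temp; enzyme started the 1 h, 37 °C reaction. Developer with nicotinamide was added for 45 min at 37 °C; fluorescence read at ex 370/em 460 nm. SD, n = 3.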

| inhibition [1] [%] | inhibition [2] [%] | inhibition [3] [%] | SMILES |
| --- | --- | --- | --- |
| 8.7 | 7.2 | 13 | CCOC(=O)CCCN1C(=O)c2ccccc2S1(=O)=O |
|  |  | 34 | CCCCCN1C(=O)c2ccccc2S1(=O)=O |
|  |  | 35 | O=S1(=O)NC(CCc2ccccc2)=Cc2ccc(Br)cc21 |
|  |  | 6.2 | O=C1c2ccc(Br)cc2S(=O)(=O)N1CCc1cccc([N+](=O)[O-])c1 |
| 4.6 | 54 | 47 | O=S1(=O)NC(CCc2ccccc2)Nc2c(Br)cc(Br)cc21 (centres undefined) |
|  |  | 15 | O=S1(=O)NC(CCc2ccccc2)=Cc2ccccc21 |
|  |  | 53 | COC(=O)CCCCc1cc(=O)c2cc(Cl)cc(Br)c2[nH]1 |
|  |  | 12 | CCCCC1=Cc2ccccc2S(=O)(=O)N1 |
| 9.7 | 9.9 | 59 | O=S1(=O)NC(CCc2cccc(Br)c2)Nc2c(Br)cc(Br)cc21 (centres undefined) |
|  |  | 10 | O=S1(=O)N=C(CCc2ccc(Br)cc2)Nc2c(Br)cc(Br)cc21 |
| 25 | 28 | 74 | O=c1ccc2cc(CCC3Nc4c(Br)cc(Br)cc4S(=O)(=O)N3)ccc2[nH]1 (centres undefined) |
| 4.4 | 5.8 | 32 | CCCCCC1Nc2c(Br)cc(Br)cc2S(=O)(=O)N1 (centres undefined) |
| 17 | 14 | 12 | O=C1c2ccccc2S(=O)(=O)N1CCCc1cccnc1 |
| 0 | 3.2 | 24 | O=S1(=O)N=C(CCc2cccc(Br)c2)Nc2c(Br)cc(Br)cc21 |
| 14 | 14 | 34 | O=C1c2ccccc2S(=O)(=O)N1CCc1ccccc1 |
|  |  | 13 | O=C1CCC(=O)N1CCN1C(=O)c2ccc(Br)cc2S1(=O)=O |
| 9.8 | 4.5 |  | CCCCCc1cc(=O)c2cc(Cl)cc(Br)c2o1 |
|  |  | 15 | O=C1c2ccc(Br)cc2S(=O)(=O)N1CCc1cccc(Br)c1 |
|  |  | 15 | O=S1(=O)N=C(CCc2ccccc2)Nc2c(Br)cc(Br)cc21 |
|  |  | 6.9 | CCCCCN1C(=O)c2ccc(Br)cc2S1(=O)=O |
|  |  | 29 | CCCCC1=Cc2ccc(Br)cc2S(=O)(=O)N1 |
|  |  | 26 | CCCCCc1cc(=O)c2cc(Cl)cc(Br)c2[nH]1 |
| 3.8 | 1.6 | 4.7 | O=C1c2ccc(Br)cc2S(=O)(=O)N1CCc1ccccc1 |
| 7.6 | 41 | 58 | O=c1cc(Cc2ccccc2)[nH]c2c(Br)cc(Cl)cc12 |
|  |  | 75 | O=c1cc(CCc2ccccc2)oc2c(Br)cc(Cl)cc12 |
| 5.2 | 15 | 12 | O=C1c2ccc(Br)cc2S(=O)(=O)N1CCc1ccc(O)cc1 |
